# pIC50: −log10 of the molar value. Calls of active or inactive are those of the source. No cut-off for these calls is given here.
# Key:
# [1] = tested on: Mycobacterium tuberculosis; assay: Inhibition of Mycobacterium tuberculosis His6-tagged InhA expressed in Escherichia coli BL21 (DE3) assessed as decrease in NADH oxidation to NAD+ at 10 uM using 2-trans-decenoyl-CoA as substrate preincubated for 2 hrs followed by substrate and NADH addition measured for 1 min by spectrophotometric method relative to control
# Method in brief: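 Recombinant MTB InhA expressed in E. coli and purified. DD-CoA reduction followed spectrophotometrically as NADH oxidation to NAD+. Fixed non-saturating NADH and DD-CoA, 1% DMSO. Compound at 10 μM; per cent inhibition relative to a no-inhibitor control, which set the maximal rate.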
# [2] = Inhibition of Mycobacterium tuberculosis His6-tagged InhA expressed in Escherichia coli BL21 (DE3) assessed as decrease in NADH oxidation to NAD+ using 2-trans-decenoyl-CoA as substrate preincubated for 2 hrs followed by substrate and NADH addition measured for 1 min by spectrophotometric method
# Method in brief: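 Recombinant MTB InhA purified from E. coli. NADH oxidation during DD-CoA reduction read spectrophotometrically, with fixed non-saturating NADH and DD-CoA in 1% DMSO. IC50, the concentration halving enzyme velocity, determined for compounds giving over 50% inhibition at 10 μM.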
# [3] = tested on: Mycobacterium tuberculosis; assay: Antimycobacterial activity against Mycobacterium tuberculosis H37Rv ATCC 27294 by agar dilution method; type: functional
# Method in brief: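 Growth of M. tuberculosis H37Rv (ATCC27294) on agar dilution. Compounds at 50 to 0.78 μg/ml in duplicate. MIC taken as the lowest concentration giving complete growth inhibition. Isoniazid, ethambutol and ofloxacin served as references.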
# [4] = Cytotoxicity against mouse RAW264.7 cells assessed as growth inhibition at 100 uM after 72 hrs by MTT assay relative to control; type: cell-based; conditions: read-out: GI
# Method in brief: (§1)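 RAW 264.7 mouse macrophage line exposed to compound at 100 and 50 μM for 72 h. Viability by MTT conversion to formazan. Reported as per cent inhibition.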
# [5] = Cytotoxicity against mouse RAW264.7 cells assessed as growth inhibition at 50 uM after 72 hrs by MTT assay relative to control; type: cell-based; conditions: read-out: GI; method in brief: as §1
# [6] = tested on: Mycobacterium tuberculosis; assay: Antimycobacterial activity against Mycobacterium tuberculosis H37Rv-GFP infected in mouse RAW264.7 cells assessed as growth inhibition at 1 ug/ml after 5 days by confocal microscopic method; type: functional, cell-based
# Method in brief: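 Intracellular M. tuberculosis in mouse macrophages. Initial screen at 0.1, 1 and 10 µg/ml.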
# [7] = tested on: Mycobacterium tuberculosis; assay: Antimycobacterial activity against Mycobacterium tuberculosis H37Rv-GFP infected in mouse RAW264.7 cells after 5 days by confocal microscopic method; type: functional, cell-based; conditions: RAW264.7, 120 h
# Method in brief: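 Intracellular M. tuberculosis in mouse macrophages. After initial screening at 0.1, 1 and 10 µg/ml, six doses between 0.1 and 1.0 µg/ml were tested to derive IC50.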
# [8] = tested on: Escherichia coli; assay: Antibacterial activity against Escherichia coli at 50 to 100 ug/ml by cup plate agar diffusion method; type: functional
# Method in brief: (§2)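 Tested at 50 and 100 μg/ml by cup-plate agar diffusion against E. coli, P. aeruginosa, S. aureus and B. subtilis.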
# [9] = tested on: Pseudomonas aeruginosa; assay: Antibacterial activity against Pseudomonas aeruginosa at 50 to 100 ug/ml by cup plate agar diffusion method; type: functional; method in brief: as §2
# [10] = tested on: Staphylococcus aureus; assay: Antibacterial activity against Staphylococcus aureus at 50 to 100 ug/ml by cup plate agar diffusion method; type: functional; method in brief: as §2
# [11] = tested on: Bacillus subtilis; assay: Antibacterial activity against Bacillus subtilis at 50 to 100 ug/ml by cup plate agar diffusion method; type: functional; method in brief: as §2
# [12] = tested on: Mycobacterium tuberculosis; assay: Stabilization of Mycobacterium tuberculosis InhA assessed as change in melting temperature by sypro orange dye-based differential scanning fluorimetry
# Method in brief: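 Differential scanning fluorimetry of InhA with ligand versus native protein. Heated from 25 °C to 95 °C in 0.1 °C steps with SYPRO Orange. Tm shift taken relative to native protein.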
SMILES,inhibition [1] [%],pIC50 [2],MIC [3] [µM],"inhibition at 72 h, 100 µM [4] [%]","inhibition at 72 h, 50 µM [5] [%]",growth inhibition (GI) [6],IC50 [7] [µg/mL],Activity [8],Activity [9],Activity [10],Activity [11],ΔTm [12] [°C]
O=C(N/N=C(/N=N/c1ccc(F)cc1)c1ccccc1)c1cc(O)c(O)c(O)c1,87.1,5.47,1.98,23.7,11.8,Active,0.62,inactive,inactive,inactive,inactive,–
COc1ccc(/N=N/C(=N/NC(=O)c2cc(O)c(O)c(O)c2)c2ccccc2)cc1,69.3,5.24,1.92,15,4.51,Active,0.56,inactive,inactive,inactive,inactive,–
O=C(N/N=C(/N=N/c1ccccc1[N+](=O)[O-])c1ccccc1)c1cc(O)c(O)c(O)c1,62.3,5.07,14.8,5.43,2.11,–,–,inactive,inactive,inactive,inactive,–
O=C(N/N=C(/N=N/c1ccccc1)c1ccccc1)c1cc(O)c(O)c(O)c1,42.2,–,38.1,41.4,13.6,–,–,inactive,inactive,inactive,inactive,–
Cc1ccccc1/N=N/C(=N/NC(=O)c1cc(O)c(O)c(O)c1)c1ccccc1,81.4,5.48,15.4,41.5,32.7,–,–,inactive,inactive,inactive,inactive,–
O=C(N/N=C(/N=N/c1ccc([N+](=O)[O-])cc1)c1ccccc1)c1cc(O)c(O)c(O)c1,57.1,5.09,7.42,34.6,11.1,–,–,inactive,inactive,inactive,inactive,–
NNC(=O)c1ccncc1 [ISONIAZID],–,–,0.72,–,–,–,–,–,–,–,–,–
O=C(N/N=C(/N=N/c1ccccc1Cl)c1ccccc1)c1cc(O)c(O)c(O)c1,57.1,5.04,15.2,32.6,24.5,–,–,inactive,inactive,inactive,inactive,–
COc1ccccc1/N=N/C(=N/NC(=O)c1cc(O)c(O)c(O)c1)c1ccccc1,71.7,5.18,4,52.7,46.5,–,–,inactive,inactive,inactive,inactive,–
CC[C@@H](CO)NCCN[C@@H](CC)CO [ETHAMBUTOL],–,–,7.64,–,–,–,–,–,–,–,–,–
CC1COc2c(N3CCN(C)CC3)c(F)cc3c(=O)c(C(=O)O)cn1c23 (stereo not given) [OFLOXACIN],–,–,2.16,–,–,–,–,–,–,–,–,–
O=C(N/N=C(/N=N/c1ccc(Cl)cc1Cl)c1ccccc1)c1cc(O)c(O)c(O)c1,73.2,5.28,1.75,21.5,12.1,Active,0.35,inactive,inactive,inactive,inactive,2.8

# Source: ChEMBL document CHEMBL4002632, “Development of gallic acid formazans as novel enoyl acyl carrier protein reductase inhibitors for the treatment of tuberculosis” (Bioorg Med Chem Lett, 2017)
